# Measurements pooled from the literature.
# Each line is one published result; the experiments were not run side by side.
# EGFR G719C: Epidermal growth factor receptor (EGFR, Homo sapiens, UniProt P00533, G719C)
SMILES,target,observed,action,technique,concentration,measurement,result
O=C(Nc1cccnn1)N1CCN([C@@H]2CCOc3cc(C(F)(F)F)ccc32)CC1,"Neuropeptide Y receptor type 1 (NPY1R, Homo sapiens, UniProt P25929)",cell-free assay,,,20 µM,inhibition,-5%
Nc1ncc(-c2nc(N3CCOCC3)nc(N3CCOCC3)n2)c(C(F)F)n1,EGFR G719C,cell-free assay,,competition with immobilised ligand,10 µM,remaining binding,56%
Cc1nn(C)cc1-c1nc2c(N3CCN(Cc4ccc(Cl)cc4)CC3)c(Cl)cnc2[nH]1,EGFR G719C,binding,,competition with immobilised ligand,1 µM,remaining binding,86%
CC[C@H](C)[C@H](NC(=O)[C@H](CO)NC(=O)[C@@H](N)CCCCN)C(=O)N[C@H](C(=O)N[C@@H](CC(N)=O)C(=O)N[C@@H](Cc1ccccc1)C(=O)N[C@@H](CCC(=O)O)C(=O)N[C@@H](CCCCN)C(=O)N[C@@H](CC(C)C)C(=O)O)[C@@H](C)CC,"Endoplasmic reticulum aminopeptidase 2 (ERAP2, Homo sapiens, UniProt Q6P179)",enzyme activity,substrate,mass spectrometry,,Km,12.3 µM
COc1ncccc1-c1cnn2ccc(N3CCN(C(=O)OC(C)C)CC3)nc12,"Ribosomal protein S6 kinase alpha-2, C-terminal kinase domain (RPS6KA2, Homo sapiens, UniProt Q15349)",binding,,competition with immobilised ligand,1 µM,remaining binding,83%
Cn1cc(-c2cccc(N3CCc4c(sc5c4CC(C)(C)C5)C3=O)c2CO)cc(Nc2ccncn2)c1=O,"PAS domain-containing serine/threonine-protein kinase (PASK, Homo sapiens, UniProt Q96RG2)",enzyme activity,inhibitor,,1 µM,inhibition,21%
CCN1CCN(Cc2ccc(C(=O)Nc3ccc(C)c(Oc4ccc5c(c4)CC(=O)N5)c3)cc2C(F)(F)F)CC1,"Serine/threonine-protein kinase PRP4 homolog (PRPF4B, Homo sapiens, UniProt Q13523)",binding,,competition with immobilised ligand,1 µM,remaining binding,100%
Cn1cc(-c2cc(F)cc(N3CCn4c(cc5c4CCCC5)C3=O)c2CO)cc(Nc2ccc(N3CCN(C4COC4)CC3)cn2)c1=O,"Muscle, skeletal receptor tyrosine-protein kinase (MUSK, Homo sapiens, UniProt O15146)",enzyme activity,inhibitor,,0.1 µM,inhibition,17%
Nc1cccc(-c2nsc(=O)o2)c1,"Proteasome Macropain subunit MB1 (PSMB5, Homo sapiens, UniProt P28074)",enzyme activity,inhibitor,,,kinact/KI,7.2 M⁻¹ s⁻¹
CCN(CC)CCCC[C@H](NC(=O)[C@H](CC(C)C)NC(=O)[C@H](C)NC(=O)[C@H](Cc1ccccc1)NC(=O)c1ccc(C(C)(C)C)cc1)C(=O)N[C@@H](CO)C(=O)OC,"Nucleosome-remodeling factor subunit BPTF (BPTF, Homo sapiens, UniProt Q12830)",thermal stability,,DSF,25 µM,ΔTm,0 °C
C#Cc1n[nH]c2c(-c3cn([C@@H](C)c4ccccn4)c(=O)[nH]c3=O)cc(F)cc12,"Serine/threonine-protein kinase B-raf (BRAF, Homo sapiens, UniProt P15056)",enzyme activity,inhibitor,,0.1 µM,inhibition,-0.3%
